These results are taken from ChEMBL document CHEMBL1122670, “Synthesis of previously inaccessible quinazolines and 1,4-benzodiazepines as potential anticonvulsants” (J Med Chem, 1984).

Data set [1] deals with GABA-A receptor; anion channel. In words: Inhibition of binding to GABA-A central benzodiazepine receptor (Inactive). Type of data set: protein-complex assay, Mus musculus.
Data set [2] concerns Mus musculus. In words: Effective dose (ED50) was determined in sc Met (pentylenetetrazole) seizure threshold test. Format: functional. A digest of the protocol: (§1)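 ADD Program screen in mice. Doses of 30, 100, 300 and 600 mg/kg were given, four animals per dose, with tests at 30 min and at 4 h. sc Met endpoint: no threshold seizure (single clonic spasm of 5 s) after an sc convulsant dose 99 of pentylenetetrazol. Rotorod assessed acute neurotoxicity. ED50/TD50 were estimated graphically; Litchfield-Wilcoxon 95% confidence limits were added for selected cases.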

The test system of data set [3] is Mus musculus. Description: Evaluated for seizure threshold test at a dose 300 mg/kg &MST is the metrazole seizure threshold to persistent clonus. Format: functional. A digest of the protocol: (§2)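 At 0.5 h (some at 1 or 4 h), 0.5% pentylenetetrazol in 0.9% NaCl with 0.001% heparin was infused into the tail vein at 6.31 μL/s. Time to 3 s persistent clonus (MST) or tonic flexion (MMT) was converted to mg/kg, reported as % change vs controls, Student's t test.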

A short description of data set [4]: Compound was determined in rotarod test and expressed as TD50. Type of data set: ADME, organism-based. The note with it: mouse, in vivo. A digest of the protocol:
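ADD Program screen in mice. Doses of 30, 100, 300 and 600 mg/kg were given, four animals per dose, with tests at 30 min and at 4 h. sc Met endpoint: no threshold seizure (single clonic spasm of 5 s) after an sc convulsant dose 99 of pentylenetetrazol. Rotorod assessed acute neurotoxicity.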

The test system of data set [5] is Mus musculus. In words: Evaluated for seizure threshold test at a dose 300 mg/kg &MMT is the maximal metrazole threshold to tonic flexion; I = Inactive. Also noted: dose 300 mg/kg. Type of data set: functional, organism-based. The method, boiled down:
as §2

Data set [6] deals with Mus musculus. In words: Evaluated for seizure threshold test at a dose 300 mg/kg &MMT is the maximal metrazole threshold to tonic flexion. Format: functional. The method, boiled down:
(§3)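 0.5% pentylenetetrazol (with 0.9% NaCl and 0.001% heparin) was infused into a lateral tail vein at 6.31 μL/s. Time to 3 s of persistent clonus (MST) or hindlimb tonic flexion (MMT) was converted to mg/kg infused. Tested at 0.5 h (some at 4 h or 1 h). Results are % change from controls, by Student's t test.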

Data set [7] has as its system Mus musculus. In words: Evaluated for seizure threshold test at a dose 25 mg/kg &MMT is the maximal metrazole threshold to tonic flexion; I = Inactive. Format: functional, organism-based. Details: dose 25 mg/kg. The method, boiled down:
as §3

Data set [8] is filed under the species Mus musculus. In words: Compound was determined in rotarod test and expressed as TD50; I = Inactive. Type of data set: ADME, organism-based. The settings on record: in vivo. A digest of the protocol:
as §1
(In general: Falling from the rotarod earlier than controls is read as motor impairment.)

For data set [9], the system named is Mus musculus. Description: Evaluated for seizure threshold test at a dose 25 mg/kg &MST is the metrazole seizure threshold to persistent clonus; I = Inactive. Format: functional, organism-based. Also noted: dose 25 mg/kg. A digest of the protocol: as §3
For data set [10], the system named is Mus musculus. Description: Effective dose (ED50) was determined in sc Met (pentylenetetrazole) seizure threshold test; I = Inactive. Format: functional, organism-based. The method, boiled down:
as §1

In data set [11] the test system is Mus musculus. Description: Evaluated for seizure threshold test at a dose 1 mg/kg &MMT is the maximal metrazole threshold to tonic flexion. Format: functional. The method, boiled down: as §2
In data set [12] the test system is Mus musculus. In words: Evaluated for seizure threshold test at a dose 0.2 mg/kg &MST is the metrazole seizure threshold to persistent clonus. Format: functional. A digest of the protocol: as §2
The target of data set [13] is GABA-A receptor; anion channel. Description: Binding affinity for umolar GABA-A central benzodiazepine receptor. Type of data set: protein-complex assay, Mus musculus.
The test system of data set [14] is Mus musculus. In words: Evaluated for seizure threshold test at a dose 1 mg/kg &MST is the metrazole seizure threshold to persistent clonus. Format: functional. A digest of the protocol: as §2
For data set [15], the system named is Mus musculus. In words: Evaluated for seizure threshold test at a dose 0.2 mg/kg &MMT is the maximal metrazole threshold to tonic flexion. Type of data set: functional. The method, boiled down:
as §2

Data set [16] concerns Mus musculus. Description: Evaluated for seizure threshold test at a dose 1.0 mg/kg &MMT is the maximal metrazole threshold to tonic flexion. Format: functional. A digest of the protocol: as §2
The subject of data set [17] is Mus musculus. Description: Evaluated for seizure threshold test at a dose 1.0 mg/kg &MST is the metrazole seizure threshold to persistent clonus. Type of data set: functional. The method, boiled down:
as §2

Data set [18] relates to Mus musculus. In words: Evaluated for seizure threshold test at a dose 100 mg/kg & MMT is the maximal metrazole threshold to tonic flexion; I - inactive. Also noted: dose 100 mg/kg. Format: functional, organism-based. A digest of the protocol:
as §3

Data set [19] concerns Mus musculus. Description: Evaluated for seizure threshold test at a dose 100 mg/kg & MMT is the maximal metrazole threshold to tonic flexion. Type of data set: functional. A digest of the protocol:
as §2

For data set [20], the system named is Mus musculus. Description: Evaluated for seizure threshold test at a dose 100 mg/kg & MST is the metrazole seizure threshold to persistent clonus. Type of data set: functional. A digest of the protocol: as §2
Data set [21] deals with Mus musculus. Description: Evaluated for seizure threshold test at a dose 100 mg/kg & MMT is the maximal metrazole threshold to tonic flexion; I - Inactive. Type of data set: functional, organism-based. Details: dose 100 mg/kg. The method, boiled down:
as §3

The test system of data set [22] is Mus musculus. Description: Evaluated for seizure threshold test at a dose 300 mg/kg & MST is the metrazole seizure threshold to persistent clonus. Format: functional. The method, boiled down: as §2
For data set [23], the system named is Mus musculus. Description: Evaluated for seizure threshold test at a dose 300 mg/kg & MMT is the maximal metrazole threshold to tonic flexion; I - Inactive. Format: functional. The method, boiled down:
as §3

Molecules are shown by their SMILES. pKi: −log10 of the molar value. Where “and” joins values, the source holds several entries; their conditions need not be identical. Equal values may be shown once. Calls of active or inactive are those of the source.

The ED50 is the midpoint of the dose-response relation. The TD50 is the dose at which the toxic effect under study appears in half of the subjects. Lower therefore signals harm at a small dose. For `Cc1cc2c(C3CCCCC3)nc(O)nc2c(C#N)c1C`, the IC50 result in data set [1] was “Not Active”. The ED50 in the data set on Mus musculus [2] turned out to be 260 mg/kg. Besides, the Change in the data set on Mus musculus [3] is 44%. Also, in [4], the TD50 is over 600 mg/kg. Moreover, the Change result in the data set on Mus musculus [5] was “inactive”.
In the case of `CC(=O)c1cc(C)c(C)c(C#N)c1N`, the 50% effect level with Mus musculus [2] (ED50) was put at a dose of 300 mg/kg. Also, the results for the Change in the data set with Mus musculus [3] and with Mus musculus [6] were 15% and 13%, respectively. The compound further showed a TD50 in data set [4] of over 600 mg/kg.
Regarding `Cc1cc2c(-c3ccccc3F)nc(O)nc2c(C#N)c1C`, the Change entry in the data set with Mus musculus [7] and with Mus musculus [9] was “Not significant” in each case. Also, the TD50 result in the data set filed under Mus musculus [8] is given as “Not Active”. For the same compound, the ED50 entry in the data set with Mus musculus [10] is “inactive”.
For orientation: pKi means the negative decadic logarithm of the Ki, by convention in mol/L. The low end stands for a high Ki, the high end for a low Ki. `O=C1CN=C(c2ccccc2)c2cc(Cl)ccc2N1` [NORDAZEPAM]: the Change with Mus musculus [11] is reported as 35%; with Mus musculus [12] it was 48%; in the data set with Mus musculus [14], 70%. Besides, in the data set on Mus musculus [2], it took a dose of 0.28 mg/kg to reach the 50% effect level (ED50). This compound gave a pKi in [13] of 4.14. In addition, the Change result with Mus musculus [15] was “inactive”.
Take `CN1C(=O)CN=C(c2ccccc2)c2cc(Cl)ccc21` [DIAZEPAM]: the ED50 with Mus musculus [2] came out at 0.17 mg/kg. Further, the Change in the data set on Mus musculus [12] was 50%; in the data set on Mus musculus [16], 40%; in the data set with Mus musculus [17], 60%; in the data set with Mus musculus [15], 15%. In addition, the TD50 in [4] stood at 7.3 mg/kg.
As to `Cc1cc2c(-c3ccccc3)nc(O)nc2c(C#N)c1C`, the Change result with Mus musculus [7] and in the data set on Mus musculus [9] was “Not significant” throughout. In addition, the TD50 result in the data set listed under Mus musculus [8] is on record as “Not Active”. The ED50 result with Mus musculus [10] is “inactive”.
Regarding `Cc1cc(C(=O)c2ccccc2)c(NC(=O)CBr)c(C#N)c1C`, the Change result in the data set on Mus musculus [18] was “inactive”. In addition, the Change in the data set with Mus musculus [19] is 49%; in the data set on Mus musculus [20] (100 mg/kg), 70% and 37%. In addition, it took a dose of 480 mg/kg to reach the 50% effect level in the data set with Mus musculus [2] (ED50). This compound also registered a TD50 in [4] of 600 mg/kg.
For `Cc1cc2c(c(C#N)c1C)NC=NC2C1CC1` (stereo not drawn), the Change result with Mus musculus [7] and in the data set on Mus musculus [9] was “Not significant” each time. Moreover, in the data set listed under Mus musculus [8], the TD50 entry is on record as “Not Active”. For the same compound, the ED50 result in the data set on Mus musculus [10] was “inactive”.
Turning to `Cc1cc(C(=O)c2ccccc2Cl)c(N)c(C#N)c1C`, the Change result in the data set with Mus musculus [7] and in the data set on Mus musculus [9] was “Not significant” each time. Moreover, in the data set listed under Mus musculus [8], the TD50 entry is reported as “Not Active”. For the same compound, the ED50 entry with Mus musculus [10] was “inactive”.
For `CC1N=CNc2c1cc(-c1ccccc1)c(-c1ccccc1)c2C#N` (stereo not drawn), the Change entry with Mus musculus [7] and in the data set on Mus musculus [9] was “Not significant” in each case. The TD50 entry in the data set filed under Mus musculus [8] was “Not Active”. Further, in the data set on Mus musculus [10], the ED50 entry was “inactive”.
Compound `O=C1NC(=O)C(c2ccccc2)(c2ccccc2)N1` [PHENYTOIN] showed a pKi in data set [13] of 3.81.
Turning to `CC(=O)c1cc(C)c(C)c(C#N)c1NC(=O)CBr`, the Change result in the data set on Mus musculus [21] is “Not significant”; with Mus musculus [20], -14%; with Mus musculus [22], -22%; in the data set with Mus musculus [23] it was -17%. In the data set on Mus musculus [2], this compound gave an ED50 of 500 mg/kg. Besides, the TD50 in [4] was determined as 600 mg/kg.
